{"source": "paper PMC4441290", "about": "(International Journal of Oncology, 2015)", "key": {"[1]": {"tested_on": "HMVEC-L human microvascular endothelial cells", "assay": "Endothelial cell morphogenesis", "type": "cell-based", "conditions": "100 nM, 24 h"}, "human V2r": {"biological_target": "human V2r", "conditions": "cited from earlier work; for Ki: human V2r ref 5"}, "MDA-MB-231 cells": {"tested_on": "MDA-MB-231 cells", "assay": "Clonogenic", "type": "cell-based, human", "conditions": "read-out: IC50 colony formation; MDA-MB-231, 7 days", "how_it_was_run": "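MDA-MB-231 cells were grown in complete medium containing peptide (100–1,500 nM), with medium plus peptide renewed after 72 h. Colonies of >50 cells were counted 7 days after seeding. IC50 was derived by linear regression of the concentration–inhibition plot. Data are from at least three independent experiments, mean ± SEM.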"}, "VWF": {"tested_on": "VWF", "conditions": "after i.v. injection ref 4; cited from earlier work"}, "MDA-MB-231 xenografts": {"tested_on": "MDA-MB-231 xenografts", "assay": "MDA-MB-231 xenograft tumour progression", "type": "in vivo, BALB/c athymic mice", "conditions": "0.3 μg/kg i.v. thrice weekly", "how_it_was_run": "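Athymic BALB/c nude females were injected s.c. with 5×10^6 MDA-MB-231 cells in 300 μl of DMEM:Matrigel (1:1). From day 14, at tumours of ~50 mm3, mice received 0.3 μg/kg i.v. thrice weekly against a saline vehicle. Caliper volumes were calculated as 0.52 × width² × length. Growth rate is the slope of the linear regression of volume over time, mean ± SD.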"}, "F3II mammary tumours": {"tested_on": "F3II mammary tumours", "assay": "F3II subcutaneous tumour progression and spontaneous lung metastases", "type": "in vivo, BALB/c mice", "how_it_was_run": "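Syngeneic female BALB/c mice were injected s.c. with 2×10^5 F3II cells. Dosing started 7 days later, at tumours of ~50 mm3, with 0.3 μg/kg i.v. thrice weekly against a saline vehicle. Caliper volumes were calculated as 0.52 × width² × length. Mice were necropsied on day 50, and Bouin-fixed lungs were scored for macroscopic nodules under a dissecting microscope. Data are mean ± SD.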"}, "[2]": {"tested_on": "F3II mouse mammary carcinoma cells", "assay": "Cell proliferation assay", "type": "cell-based", "conditions": "72 h, concentration-dependent", "how_it_was_run": "(§1)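 Cells seeded at 2.5×10^3 per 200 μl in complete DMEM (10% FBS, 2 mM glutamine), attached overnight. They were then exposed to peptide (100–1,500 nM) or vehicle for 72 h at 37°C, 5% CO2. MTT was added for 4 h, the product dissolved in DMSO, and absorbance read at 570 nm. Untreated control OD was set as 100% viability. Results came from at least three independent experiments, mean ± SEM.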"}, "[3]": {"tested_on": "F3II cells injected into the tail vein", "assay": "Experimental lung metastases assay", "type": "in vivo, BALB/c mice", "conditions": "0.3 μg/kg i.v., two doses (time zero and 24 h), day 21", "how_it_was_run": "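Female 8-week-old SPF BALB/c mice received 2×10^5 F3II cells in DMEM via the tail vein. Peptide at 0.3 μg/kg was given i.v. twice: at time zero and 24 h after cell injection. On day 21, lungs were excised, weighed, fixed in Bouin's solution and photographed, and lung nodules were counted.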"}, "[4]": {"tested_on": "MCF-7 human breast carcinoma cells", "assay": "Cell proliferation assay", "type": "cell-based", "conditions": "72-h exposure, 100–1,500 nM", "how_it_was_run": "as §1"}, "Acute toxicology study": {"assay": "Acute toxicology study", "type": "in vivo, Wistar rats", "conditions": "for ALT / AST / Creatinine / Direct bilirubin / Fibrinogen / GGT / Glucose / Hematocrit / RBC / Total protein / WBC / Weight: 72 h, mean ± SD"}, "[5]": {"tested_on": "MDA-MB-231 human breast carcinoma cells", "assay": "Cell proliferation assay", "type": "cell-based", "conditions": "MDA-MB-231, tolvaptan 1,500 nM plus [V^4Q^5]dDAVP 1,500 nM", "how_it_was_run": "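MDA-MB-231 cells were seeded at 2.5×10^3 per 200 μl in complete DMEM and attached overnight. They were then given 1,500 nM test peptide alone or with the competitive V2r antagonist tolvaptan (1,500 nM) for 72 h. MTT was added for 4 h, DMSO used to solubilise, and absorbance read at 570 nm. Untreated control was set as 100%. There were at least three independent experiments, mean ± SEM.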"}}, "note": "Marks after values point to notes of the source that are not given here."}
{"compound": "NC(=O)CC[C@@H]1NC(=O)[C@H](Cc2ccccc2)NC(=O)[C@H](Cc2ccc(O)cc2)NC(=O)CCSSC[C@@H](C(=O)N2CCC[C@H]2C(=O)N[C@H](CCCN=C(N)N)C(=O)NCC(N)=O)NC(=O)[C@H](CC(N)=O)NC1=O", "note": "[dDAVP, 1-deamino-8-D-arginine vasopressin]", "values": [{"measurement": "capillary-like tube formation", "setting": "[1]", "value": "did not displayed any significant effects"}, {"measurement": "Ki", "setting": "human V2r", "value": 23.3, "unit": "nM"}, {"measurement": "IC50", "setting": "MDA-MB-231 cells", "value": 1440, "unit": "nM"}, {"measurement": "time of peak levels of VWF release", "setting": "VWF", "value": "60 to 90", "unit": "min"}, {"measurement": "reduction in the number of blood vessels (intratumoural vascular density)", "setting": "MDA-MB-231 xenografts", "value": 30, "unit": "%"}, {"measurement": "tumour growth rate", "setting": "MDA-MB-231 xenografts; mean ± SD, control 7.44±0.66", "value": "5.72±0.72", "unit": "mm^3/day"}, {"measurement": "spontaneous lung metastases", "setting": "F3II mammary tumours; 0.3 μg/kg i.v. thrice weekly for 6 weeks, day 50", "value": "not significant"}, {"measurement": "final tumour volume", "setting": "F3II mammary tumours; 0.3 μg/kg i.v. thrice weekly, mean ± SD, P>0.05, control 1822.3±1185", "value": "1574.8±466.1", "unit": "mm^3"}, {"measurement": "cytostatic effect on F3II cells", "setting": "[2]", "value": "mild cytostatic effect"}, {"measurement": "reduction of the number of lung nodules", "setting": "[3]", "value": 32, "unit": "%"}, {"measurement": "effect on proliferation in MCF-7 cell cultures", "setting": "[4]", "value": "mild reduction of proliferation"}, {"measurement": "ALT", "setting": "Acute toxicology study; 1 μg/kg single i.v.", "value": "22.8±3.4", "unit": "IU/l"}, {"measurement": "AST", "setting": "Acute toxicology study; 1 μg/kg single i.v.", "value": "36.6±11.6", "unit": "IU/l"}, {"measurement": "Creatinine", "setting": "Acute toxicology study; 1 μg/kg single i.v.", "value": "0.70 ± 0.16", "unit": "mg/mL"}, {"measurement": "Direct bilirubin", "setting": "Acute toxicology study; 1 μg/kg single i.v.", "value": "0.13 ± 0.04", "unit": "mg/dL"}, {"measurement": "Fibrinogen", "setting": "Acute toxicology study; 1 μg/kg single i.v.", "value": "221.0 ± 67.8", "unit": "mg/dL"}, {"measurement": "GGT", "setting": "Acute toxicology study; 1 μg/kg single i.v.", "value": "2.8±0.8", "unit": "IU/l"}, {"measurement": "Glucose", "setting": "Acute toxicology study; 1 μg/kg single i.v.", "value": "207.0±25.7 ^d mg/dl"}, {"measurement": "Hematocrit", "setting": "Acute toxicology study; 1 μg/kg single i.v.", "value": "40.4±2.3", "unit": "%"}, {"measurement": "RBC", "setting": "Acute toxicology study; 1 μg/kg single i.v.", "value": "5.2±0.3 10^6/ml"}, {"measurement": "Total protein", "setting": "Acute toxicology study; 1 μg/kg single i.v.", "value": "6.6 ± 0.8", "unit": "g/dL"}, {"measurement": "WBC", "setting": "Acute toxicology study; 1 μg/kg single i.v.", "value": "4.8±0.3 10^3/ml"}, {"measurement": "Weight", "setting": "Acute toxicology study; 1 μg/kg single i.v.", "value": "234.2 ± 8.1", "unit": "g"}, {"measurement": "ALT", "setting": "Acute toxicology study; 10 μg/kg single i.v.", "value": "22.6±3.4", "unit": "IU/l"}, {"measurement": "AST", "setting": "Acute toxicology study; 10 μg/kg single i.v.", "value": "30.0±5.6", "unit": "IU/l"}, {"measurement": "Creatinine", "setting": "Acute toxicology study; 10 μg/kg single i.v.", "value": "0.65 ± 0.08", "unit": "mg/mL"}, {"measurement": "Direct bilirubin", "setting": "Acute toxicology study; 10 μg/kg single i.v.", "value": "0.14±0.02 ^d mg/dl"}, {"measurement": "Fibrinogen", "setting": "Acute toxicology study; 10 μg/kg single i.v.", "value": "226.7 ± 48.4", "unit": "mg/dL"}, {"measurement": "GGT", "setting": "Acute toxicology study; 10 μg/kg single i.v.", "value": "2.6±0.9", "unit": "IU/l"}, {"measurement": "Glucose", "setting": "Acute toxicology study; 10 μg/kg single i.v.", "value": "218.8±20.0 ^d mg/dl"}, {"measurement": "Hematocrit", "setting": "Acute toxicology study; 10 μg/kg single i.v.", "value": "40.5±2.7", "unit": "%"}, {"measurement": "RBC", "setting": "Acute toxicology study; 10 μg/kg single i.v.", "value": "5.5±0.3 10^6/ml"}, {"measurement": "Total protein", "setting": "Acute toxicology study; 10 μg/kg single i.v.", "value": "6.9 ± 0.5", "unit": "g/dL"}, {"measurement": "WBC", "setting": "Acute toxicology study; 10 μg/kg single i.v.", "value": "4.4±0.5 10^3/ml"}, {"measurement": "Weight", "setting": "Acute toxicology study; 10 μg/kg single i.v.", "value": "240.3 ± 9.4", "unit": "g"}, {"measurement": "ALT", "setting": "Acute toxicology study; 100 μg/kg single i.v.", "value": "21.3±2.1", "unit": "IU/l"}, {"measurement": "AST", "setting": "Acute toxicology study; 100 μg/kg single i.v.", "value": "47.5±17.8", "unit": "IU/l"}, {"measurement": "Creatinine", "setting": "Acute toxicology study; 100 μg/kg single i.v.", "value": "0.70 ± 0.09", "unit": "mg/mL"}, {"measurement": "Direct bilirubin", "setting": "Acute toxicology study; 100 μg/kg single i.v.", "value": "0.17±0.03 ^d mg/dl"}, {"measurement": "Fibrinogen", "setting": "Acute toxicology study; 100 μg/kg single i.v.", "value": "243.0 ± 63.1", "unit": "mg/dL"}, {"measurement": "GGT", "setting": "Acute toxicology study; 100 μg/kg single i.v.", "value": "3.0±1.2", "unit": "IU/l"}, {"measurement": "Glucose", "setting": "Acute toxicology study; 100 μg/kg single i.v.", "value": "230.7±12.1 ^d mg/dl"}, {"measurement": "Hematocrit", "setting": "Acute toxicology study; 100 μg/kg single i.v.", "value": "41.8±3.4", "unit": "%"}, {"measurement": "RBC", "setting": "Acute toxicology study; 100 μg/kg single i.v.", "value": "5.7±0.3 10^6/ml"}, {"measurement": "Total protein", "setting": "Acute toxicology study; 100 μg/kg single i.v.", "value": "7.0 ± 0.5", "unit": "g/dL"}, {"measurement": "WBC", "setting": "Acute toxicology study; 100 μg/kg single i.v.", "value": "4.1±0.7 10^3/ml"}, {"measurement": "Weight", "setting": "Acute toxicology study; 100 μg/kg single i.v.", "value": "241.8 ± 16.8", "unit": "g"}, {"measurement": "safety profile", "setting": "Acute toxicology study; reference standard, single i.v. 1, 10 or 100 μg/kg", "value": "consistent with previous observations"}]}
{"compound": "4-valine-dDAVP", "values": [{"measurement": "affinity for the human V2r relative to dDAVP", "setting": "human V2r; higher affinity than dDAVP ref 5", "value": 10, "unit": "fold"}, {"measurement": "Ki", "setting": "human V2r", "value": 2.2, "unit": "nM"}]}
{"compound": "Cc1ccccc1C(=O)Nc1ccc(C(=O)N2CCCC(O)c3cc(Cl)ccc32)c(C)c1", "note": "(stereo not drawn) [tolvaptan]", "values": [{"measurement": "blockade of growth-modulating activity of [V^4Q^5]dDAVP", "setting": "[5]", "value": "completely abolished"}]}
